{"source": "ChEMBL document CHEMBL1255300", "about": "“Pharmacodynamics of the antibacterial effect and emergence of resistance to tomopenem, formerly RO4908463/CS-023, in an in vitro pharmacokinetic model of Staphylococcus aureus infection” (Antimicrob Agents Chemother, 2008)", "key": {"Staphylococcus aureus [1]": {"test_system": "Staphylococcus aureus", "experiment": "T>MIC for 4-log drop in count in methicillin-resistant Staphylococcus aureus 33922 in in vitro pharmacokinetic model after 24 hrs using 10^8 CFU/ml inoculum", "type": "functional"}, "Staphylococcus aureus [2]": {"test_system": "Staphylococcus aureus", "experiment": "Antibacterial activity against methicillin-sensitive Staphylococcus aureus 5956 assessed as viable count at 4 times of MIC after 48 hrs using 10^6 CFU/ml inoculum", "type": "functional, organism-based"}, "Staphylococcus aureus [3]": {"test_system": "Staphylococcus aureus", "experiment": "T>MIC for 2-log drop in count in methicillin-resistant Staphylococcus aureus 33827 in in vitro pharmacokinetic model after 24 hrs using 10^6 CFU/ml inoculum", "type": "functional"}, "Staphylococcus aureus [4]": {"test_system": "Staphylococcus aureus", "experiment": "T>MIC for 2-log drop in count in methicillin-resistant Staphylococcus aureus 33815 in in vitro pharmacokinetic model after 24 hrs using 10^6 CFU/ml inoculum", "type": "functional"}, "Staphylococcus aureus [5]": {"test_system": "Staphylococcus aureus", "experiment": "Antibacterial activity against methicillin-resistant Staphylococcus aureus 33815 in in vitro pharmacokinetic model assessed as viable count at 6 times of MIC", "type": "functional", "in_short": "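Preexposure population analysis profile: model sample at time zero plated on nutrient agar with tomopenem at multiples of the MIC. Growth counted as log CFU/ml, detection limit 2 log10.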"}, "Staphylococcus aureus [6]": {"test_system": "Staphylococcus aureus", "experiment": "Antibacterial activity against methicillin-resistant Staphylococcus aureus 33921 infected in in vitro pharmacokinetic model assessed as reduction in viable count at 750 mg, iv every 8 hrs measured after 48 hrs using 10^6 CFU/ml inoculum", "type": "functional"}, "Staphylococcus aureus [7]": {"test_system": "Staphylococcus aureus", "experiment": "Antibacterial activity against methicillin-resistant Staphylococcus aureus 33827 infected in in vitro pharmacokinetic model assessed as reduction in viable count at 1500 mg, iv every 8 hrs measured after 36 hrs using 10^6 CFU/ml inoculum", "type": "functional", "in_short": "(§1)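 Single-compartment dilutional in vitro PK model, 10% Mueller-Hinton broth, 37°C, stirred, dilution 132 ml/h. […] Inoculum 10^6 CFU/ml (added 45 min pre-dose) or 10^8 CFU/ml (run overnight). Viable counts by spiral plating, beta-lactamase neutralization, detection limit 10^2 CFU/ml. At least triplicate.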"}, "Staphylococcus aureus [8]": {"test_system": "Staphylococcus aureus", "experiment": "Antibacterial activity against methicillin-resistant Staphylococcus aureus 33921 infected in in vitro pharmacokinetic model assessed as reduction in viable count at 750 mg, iv every 8 hrs measured after 36 hrs using 10^6 CFU/ml inoculum", "type": "functional"}, "Staphylococcus aureus [9]": {"test_system": "Staphylococcus aureus", "experiment": "Antibacterial activity against methicillin-resistant Staphylococcus aureus 33921 by broth dilution method", "type": "functional", "in_short": "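MIC by CLSI broth dilution, or by broth dilution in 10% Mueller-Hinton broth at nondoubling dilutions.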"}, "Staphylococcus aureus [10]": {"test_system": "Staphylococcus aureus", "experiment": "AUBKC (0 to 24 hrs) in methicillin-resistant Staphylococcus aureus 33922 infected in in vitro pharmacokinetic model at 750 mg, iv every 8 hrs using 10^8 CFU/ml inoculum", "type": "functional", "in_short": "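Single-compartment dilutional in vitro PK model at 37°C in 10% Mueller-Hinton broth, stirred, flow 132 ml/h. […] Inoculum 10^6 CFU/ml added 45 min before dosing, or 10^8 CFU/ml run overnight. Viable counts with β-lactamase neutralisation. AUBKC by log-linear trapezoidal rule, at least triplicate.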"}, "Staphylococcus aureus [11]": {"test_system": "Staphylococcus aureus", "experiment": "Antibacterial activity against methicillin-resistant Staphylococcus aureus 33829 infected in in vitro pharmacokinetic model assessed as reduction in viable count at 1500 mg, iv every 8 hrs measured after 36 hrs using 10^6 CFU/ml inoculum", "type": "functional", "in_short": "as §1"}, "Staphylococcus aureus [12]": {"test_system": "Staphylococcus aureus", "experiment": "Antibacterial activity against methicillin-resistant Staphylococcus aureus 33820 in in vitro pharmacokinetic model assessed as viable count at 2 times of MIC", "type": "functional", "in_short": "(§2)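 Population analysis before drug exposure (time 0). Model samples were plated on nutrient agar without drug and with tomopenem at 2×, 4× and 6× MIC (10% MHB MIC), and growth was recorded as log CFU/ml. Detection limit 2 log10.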"}, "Staphylococcus aureus [13]": {"test_system": "Staphylococcus aureus", "experiment": "Antibacterial activity against methicillin-resistant Staphylococcus aureus 33820 infected in in vitro pharmacokinetic model assessed as time required to 99% killing at 750 mg, iv every 8 hrs using 10^6 CFU/ml inoculum", "type": "functional"}, "Staphylococcus aureus [14]": {"test_system": "Staphylococcus aureus", "experiment": "Antibacterial activity against methicillin-resistant Staphylococcus aureus 33827 infected in in vitro pharmacokinetic model assessed as reduction in viable count at 750 mg, iv every 8 hrs measured after 36 hrs using 10^8 CFU/ml inoculum", "type": "functional", "in_short": "as §1"}, "Staphylococcus aureus [15]": {"test_system": "Staphylococcus aureus", "experiment": "Antibacterial activity against methicillin-resistant Staphylococcus aureus 33827 assessed as viable count at 2 times of MIC after 24 hrs using 10^6 CFU/ml inoculum", "type": "functional, organism-based"}, "Staphylococcus aureus [16]": {"test_system": "Staphylococcus aureus", "experiment": "T>MIC for 2-log drop in count in methicillin-resistant Staphylococcus aureus 33922 in in vitro pharmacokinetic model after 24 hrs using 10^8 CFU/ml inoculum", "type": "functional"}, "Staphylococcus aureus [17]": {"test_system": "Staphylococcus aureus", "experiment": "Antibacterial activity against methicillin-resistant Staphylococcus aureus 33820 infected in in vitro pharmacokinetic model assessed as reduction in viable count at 750 mg, iv every 8 hrs measured after 48 hrs using 10^6 CFU/ml inoculum", "type": "functional", "in_short": "(§3)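 Single-compartment dilutional in vitro PK model, 37°C, stirred, in 10% Mueller-Hinton broth. […] Inoculum 10^6 CFU/ml from a 24-h plate culture was added 45 min before dosing. Viable counts by spiral plating on nutrient agar with β-lactamase neutralization. Log change was taken from time 0; detection limit 10^2 CFU/ml; at least triplicate.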"}, "Staphylococcus aureus [18]": {"test_system": "Staphylococcus aureus", "experiment": "Antibacterial activity against methicillin-resistant Staphylococcus aureus 33827 infected in in vitro pharmacokinetic model assessed as reduction in viable count at 1500 mg, iv every 8 hrs measured after 24 hrs using 10^8 CFU/ml inoculum", "type": "functional", "in_short": "as §1"}, "Staphylococcus aureus [19]": {"test_system": "Staphylococcus aureus", "experiment": "T>MIC for 3-log drop in count in methicillin-sensitive Staphylococcus aureus 5956 in in vitro pharmacokinetic model after 24 hrs using 10^8 CFU/ml inoculum", "type": "functional", "in_short": "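Dose-ranging: 7–13 simulated regimens per strain giving T>MIC of 0–100% (MIC from 10% MHB), at 106 or 10^8 CFU/ml as stated.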"}, "Staphylococcus aureus [20]": {"test_system": "Staphylococcus aureus", "experiment": "Antibacterial activity against methicillin-resistant Staphylococcus aureus 33922 by 10% MH broth method", "type": "functional"}, "Staphylococcus aureus [21]": {"test_system": "Staphylococcus aureus", "experiment": "Antibacterial activity against methicillin-resistant Staphylococcus aureus 33815 infected in in vitro pharmacokinetic model assessed as time required to 99.9% killing at 750 mg, iv every 8 hrs using 10^6 CFU/ml inoculum", "type": "functional"}, "Staphylococcus aureus [22]": {"test_system": "Staphylococcus aureus", "experiment": "Antibacterial activity against methicillin-resistant Staphylococcus aureus 33815 infected in in vitro pharmacokinetic model assessed as reduction in viable count at 750 mg, iv every 8 hrs measured after 36 hrs using 10^6 CFU/ml inoculum", "type": "functional", "in_short": "as §3"}, "Staphylococcus aureus [23]": {"test_system": "Staphylococcus aureus", "experiment": "T>MIC in methicillin-sensitive Staphylococcus aureus 5956 infected in vitro pharmacokinetic model at 750 mg, iv every 8 hrs", "type": "functional"}, "Staphylococcus aureus [24]": {"test_system": "Staphylococcus aureus", "experiment": "Antibacterial activity against methicillin-resistant Staphylococcus aureus 33827 in in vitro pharmacokinetic model assessed as viable count at 6 times of MIC", "type": "functional", "in_short": "as §2"}, "Staphylococcus aureus [25]": {"test_system": "Staphylococcus aureus", "experiment": "Antibacterial activity against methicillin-resistant Staphylococcus aureus 33922 infected in in vitro pharmacokinetic model assessed as reduction in viable count at 750 mg, iv every 8 hrs measured after 24 hrs using 10^8 CFU/ml inoculum", "type": "functional"}, "Staphylococcus aureus [26]": {"test_system": "Staphylococcus aureus", "experiment": "Antibacterial activity against methicillin-resistant Staphylococcus aureus 33827 by 10% MH broth method", "type": "functional", "in_short": "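Broth dilution MIC per CLSI, run in 10% Mueller-Hinton broth at nondoubling dilutions.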"}, "Staphylococcus aureus [27]": {"test_system": "Staphylococcus aureus", "experiment": "Antibacterial activity against methicillin-resistant Staphylococcus aureus 33815 infected in in vitro pharmacokinetic model assessed as reduction in viable count at 750 mg, iv every 8 hrs measured after 24 hrs using 10^6 CFU/ml inoculum", "type": "functional", "in_short": "as §3"}}, "note": "Calls of active or inactive are those of the source. The rule behind the calls is not given here."}
{"smiles": "C[C@@H](O)[C@H]1C(=O)N2C(C(=O)O)=C(S[C@H]3C[C@@H](C(=O)N4CC[C@H](NC(=O)CNC(=N)N)C4)N(C)C3)[C@H](C)[C@H]12", "note": "[TOMOPENEM]", "values": [{"measurement": "fT>MIC", "setting": "Staphylococcus aureus [1]", "value": 15, "unit": "%"}, {"measurement": "Activity", "setting": "Staphylococcus aureus [2]", "value": "inactive"}, {"measurement": "fT>MIC", "setting": "Staphylococcus aureus [3]", "value": 31.2, "unit": "%"}, {"measurement": "fT>MIC", "setting": "Staphylococcus aureus [4]", "value": 12.5, "unit": "%"}, {"measurement": "log10CFU/ml", "setting": "Staphylococcus aureus [5]", "value": "<2"}, {"measurement": "log10CFU/ml", "setting": "Staphylococcus aureus [6]", "value": 3.8}, {"measurement": "log10CFU/ml", "setting": "Staphylococcus aureus [7]", "value": 4}, {"measurement": "log10CFU/ml", "setting": "Staphylococcus aureus [8]", "value": 3.9}, {"measurement": "MIC", "setting": "Staphylococcus aureus [9]", "value": 0.5, "unit": "µg/mL"}, {"measurement": "AUBC", "setting": "Staphylococcus aureus [10]", "value": 71.5, "unit": "log10CFU/ml.hr"}, {"measurement": "log10CFU/ml", "setting": "Staphylococcus aureus [11]", "value": 4}, {"measurement": "log10CFU/ml", "setting": "Staphylococcus aureus [12]", "value": 2.3}, {"measurement": "Time", "setting": "Staphylococcus aureus [13]", "value": 7, "unit": "h"}, {"measurement": "log10CFU/ml", "setting": "Staphylococcus aureus [14]", "value": 5}, {"measurement": "Activity", "setting": "Staphylococcus aureus [15]", "value": "inactive"}, {"measurement": "fT>MIC", "setting": "Staphylococcus aureus [16]", "value": 4.7, "unit": "%"}, {"measurement": "log10CFU/ml", "setting": "Staphylococcus aureus [17]", "value": 4.2}, {"measurement": "log10CFU/ml", "setting": "Staphylococcus aureus [18]", "value": 5.8}, {"measurement": "fT>MIC", "setting": "Staphylococcus aureus [19]", "value": 12.8, "unit": "%"}, {"measurement": "MIC", "setting": "Staphylococcus aureus [20]", "value": 0.25, "unit": "µg/mL"}, {"measurement": "Time", "setting": "Staphylococcus aureus [21]", "value": 12, "unit": "h"}, {"measurement": "log10CFU/ml", "setting": "Staphylococcus aureus [22]", "value": 4.2}, {"measurement": "fT>MIC", "setting": "Staphylococcus aureus [23]", "value": 100, "unit": "%"}, {"measurement": "log10CFU/ml", "setting": "Staphylococcus aureus [24]", "value": "<2"}, {"measurement": "log10CFU/ml", "setting": "Staphylococcus aureus [25]", "value": 5}, {"measurement": "MIC", "setting": "Staphylococcus aureus [26]", "value": 0.75, "unit": "µg/mL"}, {"measurement": "log10CFU/ml", "setting": "Staphylococcus aureus [27]", "value": 4.2}]}
